Drawing on PubChem BioAssay AID504518 (Sanford-Burnham Center for Chemical Genomics, 2011), this text covers IC50 for 78 compounds.

The source made the active and inactive calls.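 Rule for the calls: active = mean IC50 at or below 20 µM; inactive = the rest.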 A value given as a limit tells only on which side of the number the result lay.

Broadly, the IC50 is the midpoint of a concentration-inhibition curve.

This experiment concerns HEK-293T NF-kB-Luc, TNFa-induced, luciferase luminescence 14 h. Description: TNFa-induced NF-kB reporter inhibition, SAR follow-up, selectivity assay for B-cell antigen receptor NF-kB inhibitors, cell-based, HEK-293T, luminescence (AID 504518). Summed up: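 System: HEK-293-T cells carrying an NF-kB-driven luciferase reporter; Input: 6000 cells per well; Buffer or medium: phenol-red-free DMEM; Reagent: TNF-alpha, 0.1 ng/mL; Doses: compound dilution series, DMSO no higher than 1%; Times: 14 h compound exposure, 37 °C; Measured by: luciferase luminescence measured with SteadyGlo reagent.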
Take `CCc1ccc(-c2noc(CCC(=O)NC3CC3)n2)cc1`: the IC50 is 21.1 µM (inactive). The result for `CCC(C)NC(=O)CCc1nc(-c2ccccc2)no1` (stereo not drawn) reads > 79 µM (inactive). The result for `CCOc1ccccc1-c1nc(CSCC(=O)O)c(C)o1` reads > 79 µM (inactive). The result for `CCOc1ccc(-c2nc(CSCC(=O)NC3CCC3)c(C)o2)cc1` reads 38.7 µM (inactive); that for `CCNC(=O)CCc1nc(-c2ccccc2)no1`, > 79 µM (inactive). In the case of `CCNC(=O)CCc1nc(-c2ccc(C(C)(C)C)cc2)no1`, the IC50 is 35.8 µM (inactive). The result for `CCc1ccc(-c2nc(CSCC(=O)NCc3ccco3)c(C)o2)cc1` reads > 79 µM (inactive); that for `CCOc1ccc(-c2nc(CSCC(=O)NC)c(C)o2)cc1`, > 79 µM (inactive); that for `CCCCc1ccc(-c2noc(CCC(=O)NC)n2)cc1`, 1.98 µM. The result for `CNC(=O)CCc1nc(-c2ccc(C(C)C)cc2)no1` reads 56.9 µM (inactive); that for `Cc1ccc(-c2nc(CSCC(=O)NCc3ccco3)c(C)o2)cc1`, 33.6 µM (inactive). The result for `CCOc1ccc(-c2nc(CSCC(N)=O)c(C)o2)cc1` reads > 79 µM (inactive).

Consider `CCCCc1ccc(-c2noc(CCC(=O)NC(C)CC)n2)cc1` (stereo not drawn), for which the IC50 is 0.51 µM. The value for `CCOc1ccc(-c2noc(CCC(=O)O)n2)cc1` was 10.6 µM. The result for `CCOc1ccc(-c2nc(CSCC(=O)N3CCOCC3)c(C)o2)cc1` reads 64.6 µM (inactive). The result for `CNC(=O)CCc1nc(-c2ccccc2)no1` reads > 79 µM (inactive); that for `CCNC(=O)CCc1nc(-c2ccc(C(C)C)cc2)no1`, 21.3 µM (inactive). Take `CCc1ccc(-c2noc(CCC(=O)NC(C)(C)C)n2)cc1`: the IC50 was 22 µM (inactive). For the compound `CCNC(=O)CCc1nc(-c2c(Cl)cccc2Cl)no1`, the IC50 was > 79 µM (inactive). The result for `CCNC(=O)CCc1nc(-c2ccc(OCC)cc2)no1` reads > 79 µM (inactive); that for `CCNC(=O)CCc1nc(-c2cccc(OC)c2)no1`, > 79 µM (inactive); that for `CCNC(=O)CCc1nc(-c2ccc(CC)cc2)no1`, 65.3 µM (inactive). The value for `COc1ccc(C(=O)Nc2ccc3[nH]c(-c4cccc(OC)c4)cc(=O)c3c2)cc1` was > 79 µM (inactive).

Turning to `CCOc1ccc(-c2nc(CSCC(=O)NC3CC3)c(C)o2)cc1`, the IC50 was > 79 µM (inactive). The value for `CCCCOc1ccc(-c2nc(CSCC(=O)O)c(C)o2)cc1` was 0.04 µM. The result for `CC(C)(C)c1ccc(-c2noc(CCC(=O)NC3CCC3)n2)cc1` reads 1.18 µM; that for `CCOc1cccc(-c2nc(CSCC(=O)NC3CC3)c(C)o2)c1`, > 79 µM (inactive). Take `CCOc1ccc(-c2nc(CSCC(=O)NC(C)(C)C)c(C)o2)cc1`: the IC50 was 37.7 µM (inactive). The result for `COc1ccc(-c2nc(CSCC(=O)NC3CC3)c(C)o2)cc1` reads > 79 µM (inactive). The value for `CN(C)C(=O)CCc1nc(-c2ccc(C(C)(C)C)cc2)no1` was 42.2 µM (inactive); that for `CC(C)c1ccc(-c2noc(CCC(=O)NC3CC3)n2)cc1` was 3.11 µM; that for `Cc1oc(-c2ccc(OC(F)(F)F)cc2)nc1CSCC(=O)NC1CC1` was 27.9 µM (inactive). The result for `Cc1ccc(-c2nc(CSCC(=O)NC3CC3)c(C)o2)cc1` reads 71.1 µM (inactive); that for `CCc1ccc(-c2noc(CCC(=O)NC)n2)cc1`, > 79 µM (inactive). `COc1cccc(-c2cc(=O)c3cc(NC(=O)c4ccccc4)ccc3[nH]2)c1`: the IC50 was > 79 µM (inactive). On to `CCOc1ccc(-c2nc(CSCC(=O)NCC3CC3)c(C)o2)cc1`, for which the IC50 is 55.4 µM (inactive). The result for `Cc1oc(-c2ccc(C(F)(F)F)cc2)nc1CSCC(=O)NC1CC1` reads 24.4 µM (inactive); that for `C#CCNC(=O)CSCc1nc(-c2ccc(OCC)cc2)oc1C`, > 79 µM (inactive). The result for `CCCCc1ccc(-c2noc(CCC(=O)NCC)n2)cc1` reads 0.77 µM; that for `CCOc1ccccc1-c1nc(CSCC(=O)NC2CC2)c(C)o1`, > 79 µM (inactive).

As for `O=C(O)CCc1nc(-c2ccccc2)no1`, the IC50 is > 79 µM (inactive). The result for `CC(C)Nc1ccc(C(CC(=O)O)NC(=O)c2ccccc2)cc1[N+](=O)[O-]` (stereo not drawn) reads > 79 µM (inactive). For `COc1cccc(-c2cc(=O)c3cc(NC(=O)c4ccc(N(C)C)cc4)ccc3[nH]2)c1`, the IC50 is 15.2 µM. Take `CCc1ccc(-c2nc(CSCC(=O)NC3CC3)c(C)o2)cc1`: the IC50 is 42.2 µM (inactive). In the case of `CC(C)(C)NC(=O)CCc1nc(-c2ccccc2)no1`, the IC50 is > 79 µM (inactive).

Turning to `CCNC(=O)CCc1nc(-c2ccccc2C)no1`, the IC50 was > 79 µM (inactive). The value for `CCC(C)NC(=O)CCc1nc(-c2ccc(C(C)(C)C)cc2)no1` (stereo not drawn) was 3 µM; that for `CC(C)(C)c1ccc(-c2noc(CCC(N)=O)n2)cc1` was 0.78 µM; that for `CCN(CC)C(=O)CCc1nc(-c2ccc(C(C)(C)C)cc2)no1` was 16.8 µM. The result for `CCNC(=O)CCc1nc(-c2cccc(C)c2)no1` reads > 79 µM (inactive).

Take `CCOc1ccc(-c2nc(CSCC(=O)N(C)C)c(C)o2)cc1`: the IC50 is 78.5 µM (inactive).

Take `CCCCOc1ccc(-c2nc(CSCC(=O)NC3CC3)c(C)o2)cc1`: the half-inhibitory concentration (IC50) is 11.1 µM.

In the case of `COC(=O)CCc1nc(-c2ccc(C(C)(C)C)cc2)no1`, the IC50 was 0.22 µM. With `CCOc1ccc(-c2nc(CSCC(=O)NC3CC3)c(-c3ccccc3)o2)cc1`, the IC50 is > 79 µM (inactive). The value for `CCCCc1ccc(-c2noc(CCC(=O)NC(C)(C)C)n2)cc1` was 0.66 µM. The result for `Cc1oc(-c2ccc(C(F)(F)F)cc2)nc1CSCC(=O)O` reads 0.38 µM; that for `CC(C)c1ccc(-c2noc(CCC(=O)NC(C)(C)C)n2)cc1`, 5 µM; that for `CCCOc1ccc(-c2nc(CSCC(=O)NC3CC3)c(C)o2)cc1`, 31.5 µM (inactive). The result for `Cc1oc(-c2ccc(OC(F)(F)F)cc2)nc1CSCC(=O)O` reads 0.11 µM; that for `O=C(CCc1nc(-c2ccccc2)no1)NC1CC1`, > 79 µM (inactive); that for `CCNC(=O)CCc1nc(-c2cccc(F)c2)no1`, > 79 µM (inactive). In the case of `Cc1oc(-c2ccccc2)nc1CSCC(=O)NCc1ccco1`, the IC50 is > 79 µM (inactive).

Regarding `CCC(C)NC(=O)CCc1nc(-c2ccc(C(C)C)cc2)no1` (stereo not drawn), the IC50 is 3.48 µM. The value for `CCCOc1ccc(-c2nc(CSCC(=O)NCc3ccco3)c(C)o2)cc1` was 9.74 µM. The result for `CCc1ccc(-c2noc(CCC(=O)NC(C)CC)n2)cc1` (stereo not drawn) reads 14.1 µM; that for `CCCCOc1ccc(-c2nc(CSCC(=O)NCc3ccco3)c(C)o2)cc1`, 13.1 µM. The result for `CNC(=O)CCc1nc(-c2ccc(C(C)(C)C)cc2)no1` reads 66.8 µM (inactive); that for `CC(C)(C)c1ccc(-c2noc(CCC(=O)NC3CC3)n2)cc1`, 12 µM; that for `CCOc1ccc(-c2nc(CSCC(=O)NCc3ccco3)c(C)o2)cc1`, 21.4 µM (inactive). With `CCOc1ccc(-c2nc(CSCC(=O)O)c(C)o2)cc1`, the IC50 is 0.04 µM. The value for `COc1ccc(-c2nc(CSCC(=O)NCc3ccco3)c(C)o2)cc1` was 35.8 µM (inactive); that for `CC(C)(C)c1ccc(-c2noc(CCC(=O)O)n2)cc1` was 0.29 µM. The result for `CCNC(=O)CCc1nc(-c2ccccc2Cl)no1` reads > 79 µM (inactive); that for `CCOC(=O)CC(NC(=O)c1ccc(Br)cc1)c1ccc(F)c([N+](=O)[O-])c1` (stereo not drawn), 73.4 µM (inactive); that for `Cc1oc(-c2ccccc2)nc1CSCC(=O)NC1CC1`, > 79 µM (inactive). The value for `CCc1ccc(-c2nc(CSCC(=O)NC3CC3)c(-c3ccccc3)o2)cc1` was > 79 µM (inactive); that for `CCCOc1ccc(-c2nc(CSCC(=O)O)c(C)o2)cc1` was 0.03 µM.

For the compound `CCCCc1ccc(-c2noc(CCC(=O)NC3CC3)n2)cc1`, the IC50 was 0.55 µM.
